Screens: PubChem, several laboratories
Diaph act CS – activates diaphorase or chemically reduces, flagging diaphorase assay artifacts; actives 0.005% (n = 190,000); Diaphorase/resazurin coupled assay, resorufin fluorescence, 16 min; stronger effect = higher value; 1 = vehicle wells, 0 = NADH-free wells; activation factor at 20 µM; AID 1229;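 active = diaphorase activity raised at least twofold by the compound at 20 µM; inactive = activation factor below 2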
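Test system: Clostridium kluyveri diaphorase, purified enzyme; input: enzyme 0.07 U/mL final; buffer or medium: 50 mM HEPES pH 7.4 with 4.542 mM MgCl2, 0.005% Tween 20; also added: 0.114 mM NADH and 0.1 mM resazurin, final amounts; schedule: 16 min enzyme reaction, ambient temperature; technique: fluorescence of resorufin, 544 nm excitation, 590 nm emission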
L major viab – Leishmania major promastigote growth inhibition. Leishmania major promastigotes, resazurin fluorescence viability. actives 9% (n = 200,000). inhibition, % at 10 µM. AID 1063; in the data active = inhibition above about 50%;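 also: promastigotes grown with compound for 44 hours at 28 °C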
WT yeast gro inh – growth inhibition of WT yeast, mitochondrial fusion screen | mitochondrial fusion phenotypic screen, WT strain | inhibition, % at 10 µM | actives 2.1% (n = 190,000); in the data active = inhibition above about 58%; tested in S. cerevisiae
PMI act satM6P – activators of human phosphomannose isomerase at near-saturating mannose 6-phosphate; coupled PMI enzyme assay, resazurin fluorescence, 20 min; stronger effect = higher value; 1 = untreated enzyme, 0 = substrate-free blank; activation factor at 20 µM; actives 0.34% (n = 190,000); AID 1216;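 active = activation factor of 2 or more at 20 µM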
Target sequence (P34949 whole entry, looked up): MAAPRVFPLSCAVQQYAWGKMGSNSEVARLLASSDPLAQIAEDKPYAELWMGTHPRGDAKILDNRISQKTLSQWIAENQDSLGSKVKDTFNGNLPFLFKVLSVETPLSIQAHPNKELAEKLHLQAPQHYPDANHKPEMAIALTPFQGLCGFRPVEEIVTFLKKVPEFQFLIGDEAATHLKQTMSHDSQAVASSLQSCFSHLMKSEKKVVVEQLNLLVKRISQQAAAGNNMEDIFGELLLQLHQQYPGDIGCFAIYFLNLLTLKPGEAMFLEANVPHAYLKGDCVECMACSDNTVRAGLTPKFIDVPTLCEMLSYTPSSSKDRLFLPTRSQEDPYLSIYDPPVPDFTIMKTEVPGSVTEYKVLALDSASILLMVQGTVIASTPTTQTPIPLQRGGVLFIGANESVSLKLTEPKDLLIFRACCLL
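Material: human phosphomannose isomerase with PGI, G6PDH, diaphorase coupling enzymes; amount: PMI at 15 ng/mL final; also added: Mannose-6-phosphate 1.0 mM (near-saturating) plus 0.22 mM NADP+; incubation: enzyme reaction with compound 20 min at room temperature; signal: resorufin fluorescence (Ex 544/Em 590 nm) from resazurin via diaphorase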
PMI act – increases human mannose-6-phosphate isomerase activity. P34949. purified human PMI, coupled resazurin fluorescence, 20 min; stronger effect = higher value; 1 = vehicle control, 0 substrate-free wells. activation factor at 20 µM. actives 0.005% (n = 190,000). AID 1214;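 active = activation factor of 2 or more at 20 µM, relative to plate controls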
Large screens that a line does not name were inactive. Rows were chosen to be rich in hits. Some 10% of all compounds tested hit in one or more screens of this group.

Cc1c(C2=CCN(S(=O)(=O)c3ccc(Br)cc3)CC2)c2ccccc2n1C	L major viab 63.6
CCOC(=O)C1(Cc2ccccc2)CCN(Cc2ccc(COC)o2)CC1	none
COC(=O)C(C(C)=O)C1=C/C(=N\S(=O)(=O)c2ccc(C)cc2)c2ccccc2C1=O (centres undefined)	none
CC(=O)c1ccccc1NC(=O)COC(=O)c1ccccc1NC(=O)c1ccccc1	none
CS(=O)(=O)N(CCc1ccccc1)CC(=O)N1CCc2ccccc2C1	none
COc1ccc(Cl)cc1C(=O)Nc1cccc(-c2ccc3nncn3n2)c1	none
Cc1cc(C)nc(NS(=O)(=O)c2ccc(NC(=O)C3(c4ccccc4)CCCC3)cc2)n1	none
Cc1cnc(SCCc2ccncc2)nc1C	none
CS(=O)(=O)N1CCN(Cc2ccc(C(F)(F)F)cc2)CC1	none
CC1CCCN(c2ccc(C(=O)NCc3ccco3)cc2[N+](=O)[O-])C1 (centres undefined)	L major viab 72.7
Brc1ccccc1OCCCCCN1CCCC1	L major viab 98
Cc1ccc(-c2nnc(SCC(=O)N/N=C/c3ccc(C)s3)n2-c2ccc(C)cc2)cc1	none
CCOc1ccc(NC(=O)CSc2nnc(-c3ccco3)n2C)cc1	WT yeast gro inh 95.3
Cc1ccc([N+](=O)[O-])cc1NC(=O)CN(C(=O)c1ccccc1Cl)C1CCCCC1	none
Fc1ccc(Nc2c(-c3ccco3)nc3ccccn23)cc1	L major viab 66
Cc1ccccc1Oc1cc(NC(=O)Cn2cnc([N+](=O)[O-])c2)cc([N+](=O)[O-])c1	L major viab 97.0
NC(=O)COC(=O)CN1C(=O)C2CCCCC2C1=O (centres undefined)	none
CCOC(=O)c1[nH]c(C=O)c(C(=O)OCC)c1C	L major viab 87.8 (no result: Diaph act CS, PMI act satM6P, PMI act)
OCCN1CCN(CCSc2ccccc2)CC1	L major viab 56
Cc1cc(C)nc(N/N=C/c2cc(C)n(CC(F)(F)F)c2C)n1	none
c1ccc(CC2CCN(C3=Nc4cccc5cccc3c45)CC2)cc1	L major viab 100.1
COc1ccc(C(=O)Nc2nc3nccc(-c4ccccc4)n3n2)cc1	none
Cn1nc(C(F)(F)F)c2cc(NC(=O)OCc3ccc(F)cc3)sc21	WT yeast gro inh 78.7
O=C(c1cnc2n(c1=O)CCS2)N1CCN(c2ccccc2Cl)CC1	none
CCOc1ccc(NCC(=O)Nc2ccc(Cl)cc2C)cc1	none
CC(C)Cn1c(N)c(C(=O)COC(=O)c2cc(C(F)(F)F)nc3c(C(F)(F)F)cccc23)c(=O)n(C)c1=O	WT yeast gro inh 61.2
Cc1ccc(SCc2[nH]nc3c2C(c2ccc(C)o2)C(C#N)=C(N)O3)cc1 (centres undefined)	L major viab 86
O=C(Nc1ccccc1)Nc1cc(Cl)cc(Cl)c1	WT yeast gro inh 89
CCC(=O)NC(c1ccccc1)c1c(OC(C)=O)ccc2ccccc12 (centres undefined)	none
O=C(/C=C/c1cccc(O)c1)c1cccnc1	L major viab 98.6
Cc1ccc(Cl)cc1N1CCN(C(=O)Cc2ccc(-n3c(=O)[nH]c4ccsc4c3=O)cc2)CC1	L major viab 57
O=C(NCCN1C(=O)S/C(=C\c2ccccc2F)C1=O)C1CCCN1C(=O)c1cccs1 (centres undefined)	none
CN1CCN(NC(=S)NC2CCCC2)CC1	none
COC(=O)COC(=O)c1ccccc1NC(=O)c1ccccc1	WT yeast gro inh 70.6
N=c1ccn(CC(=O)c2ccc(-c3ccccc3)cc2)cc1	L major viab 99.0, WT yeast gro inh 66.0
COc1cccc(NC(=S)N2CCCC2)c1	L major viab 76.0
O=c1[nH]c(CSc2ncccn2)nc2c1cnn2-c1ccccc1	L major viab 54
O=c1c2nnn(-c3ccc(Br)cc3)c2ncn1Cc1ccccn1	none
CCOc1ccc(N(CC(=O)NCC2CCCO2)S(=O)(=O)c2ccc(SC)cc2)cc1 (centres undefined)	none
Cc1noc(C)c1COc1ccc(C(=O)OC(C)C(=O)Nc2ccc(S(=O)(=O)N3CCOCC3)cc2)cc1 (centres undefined)	none
N#Cc1ccccc1S(=O)(=O)c1ccccc1C(=O)Nc1ccccc1	none
O=C(Nc1ccccc1)N1CCCC2CCCCC21 (centres undefined)	none
COc1ccc2cnn(CCOc3ccccc3)c(=O)c2c1OC	L major viab 87
CS(=O)(=O)N1CCN(C2CCN(Cc3ccccc3)CC2)CC1	L major viab 77.3
Cc1ccc(CN=c2c([N+](=O)[O-])nn(-c3ccc4c(c3)OCCO4)n2O)cc1	L major viab 98
O=C(O)CC1S/C(=N/N=C/c2ccc(-c3ccc(Cl)c([N+](=O)[O-])c3)o2)NC1=O (centres undefined)	none
CCOC(=O)C(=Cc1ccc(-n2cncn2)cc1)C(=O)OCC	L major viab 77.5
Cc1cccc(-n2c(SCc3cc(=O)n4c(C)cccc4n3)nc3[nH]ncc3c2=O)c1	L major viab 96
CCCCSCCCNC(=O)Nc1ccc(CC)cc1	none
CCC(Oc1ccccc1)C(=O)Nc1ccc(-c2nnc(-c3ccco3)o2)cc1 (centres undefined)	L major viab 94
O=C(COC(=O)CCSc1ccccc1)Nc1ccc(F)cc1Cl	L major viab 53
CCOc1cc(/C=N/NC(=O)c2nn(C)cc2Br)ccc1OCc1ccccc1Cl	L major viab 72
O=C(CSCc1ccccc1)N/N=C/c1ccc(OCC(=O)N2CCCCC2)cc1	L major viab 57
COc1cccc(CN2CCCC(C(=O)c3ccc4c(c3)OCO4)C2)c1OC (centres undefined)	L major viab 90.4
Cc1ccc(-c2nc(SCC(=O)NCC3CCCO3)c(-c3ccccc3)[nH]2)cc1 (centres undefined)	none
Cc1ccc(CN2C(=O)C3CCCN3c3ccc(S(=O)(=O)N4CCOCC4)cc32)cc1 (centres undefined)	none
Cc1cc2[nH]c3c(c[n+](C)c4ccccc34)c2cc1C	L major viab 100
COc1ccc(/C=C2/SC(=O)N(CC(O)Cn3c4ccccc4c4ccccc43)C2=O)cc1 (centres undefined)	none
CCOC(=O)c1ccc(NC(=S)N2CCN(Cc3ccccc3)CC2)cc1	none
Cc1ccc(NS(=O)(=O)c2ccc(OCC(N)=O)cc2)cc1	none
COc1cc(Cl)c(C)cc1NC(=O)CNC(C)c1ccccc1OC (centres undefined)	none
O=C(OC(c1ccccc1)c1nccc2ccccc12)c1cccc([N+](=O)[O-])c1 (centres undefined)	WT yeast gro inh 67.5
